Autophagy mod – modulators of autophagy; MEF GFP-LC3 puncta imaging; test concentration mostly 10 µM; calls only at 10 µM (by protocol); hit rate 0.98% among 190,000;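 active means percentage of spot-positive cells more than 3 SD above its plate mean, without a fluorescence outlier flag or 80% toxicity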;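 further: spot-positive cell cutoff set from DMSO-treated cells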
bCat nuc transl – beta-catenin nuclear translocation modulation; hit rate 0.3% among 190,000; HeLa beta-catenin nuclear translocation, immunofluorescence imaging; nuclear translocation activity, % at 5 µM;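 active means nuclear translocation activity above 50% at 5 µM, with a well cell count of 50 or more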;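 further: per-cell ratio of nuclear to cytoplasmic median beta-catenin stain intensity; plate controls were DMSO negative control for no effect and GSK-3 inhibitor IX positive control for full effect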
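assay system = human HeLa cells, endogenous beta-catenin | times = compound treatment 24 h, 37°C, 5% CO2 | detection = Anti-beta-catenin immunofluorescence on PFA-fixed, Triton-permeabilized cells, DAPI nuclei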
Hsp70 activator – switches on Hsp70 transcription. HeLa Hsp70 promoter luciferase reporter, luminescence; scaled: vehicle 0, proteasome-inhibitor control 100%. activation, % at 10 µM. hit rate 0.04% among 200,000;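 active means activation above the mean across all tested compounds plus 3 SD, cutoff set per campaign, cut at about 5.5% in these data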;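 further: 100% = MG132 at 30 µM as the positive control and 0% = DMSO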
Dynein transport – blocks dynein driven cargo transport along microtubules; AID 1381; z-score, hits read low; hit rate 0.47% among 220,000; 3617.4 mouse cells, GR-EGFP nuclear translocation imaging; test concentration mostly 20 µM; stimulated with dexamethasone, 1 µM; hits give low values;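 active means plate z-score of nuclear minus cytoplasmic receptor signal below a set negative limit, without overly bright fluorescence or cell loss, cut at about -3.5 in these data, passing the limit was not always enough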;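 further: z-score of nuclear minus cytoplasmic ring GR-EGFP intensity difference per well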
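Also added – dexamethasone, 1.0 µM final · Buffer or medium – tet-free, stripped-serum medium · Schedule – induction 48 h, compound 1 h, agonist 30 min · Detection – formaldehyde fixation, Hoechst nuclear stain, 10x automated fluorescence imaging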
MT stabilizer – microtubule stabilization, imaging screen | HeLa tubulin immunostaining HCS, 24 h; share of cells brighter than vehicle mean+2SD | % tubulin-high responders, % at 10 µM | hit rate 0.83% among 200,000 | AID 2205;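 active means plate Z-score above 3 for both tubulin-high and condensed-nucleus cell shares, with cell loss under 80%, at 10 µM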;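 further: anti alpha tubulin signal scored within the nucleus-defined area of each cell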
* hit, by the source's call; i = inactive; x = no result given; + = active, no number. Hits are enriched below; roughly 2.1% of the tested compounds scored in any of these assays.

SMILES | Autophagy mod | bCat nuc transl | Hsp70 activator | Dynein transport | MT stabilizer
COc1ccc(N2CCCC2=N)c(OC)c1 | x | 0 | x | 1.4 | x
CC1=C(C(=O)OCC(C)C)C(c2ccsc2)C2=C(CCCC2=O)N1 (stereo not drawn) | i | -1 | 0 | 0.5 | 4
Cn1c(N)c(C(=O)COC(=O)C2=NNC(=O)CC2)c(=O)n(C)c1=O | x | 0 | x | -0.78 | x
COc1ccc(CN(C)c2ncnc(N)n2)cc1 | i | x | 0 | -0.064 | 1
CC(C)(C(=O)Nc1nccs1)c1ccccc1 | i | -1 | 0 | -0.78 | 4
CCC(C)Oc1ccccc1C1CC(=O)NC2=C1C(=O)CCC2 (stereo not drawn) | i | 10 | 0 | 0.018 | 60*
Cc1occc(=O)c1OC(=O)Nc1ccc(Cl)c(Cl)c1 | i | 6 | -1 | 1.1 | 2
CCCN(CCC)C(=O)Cn1c(=O)c2sccc2n2c(=S)sc(-c3ccccc3)c12 | + | -2 | 0 | -1.4 | 22
O=[N+]([O-])c1cccc(-c2ccc(/C=N/Nc3nc(N4CCCCC4)nc(N4CCCCC4)n3)o2)c1 | i | -2 | 0 | 1.2 | 3
O=C(COc1ccccc1-c1ccccc1)N/N=C/c1ccccn1 | i | -2 | 0 | 0.44 | 5
CCOC(=O)C(C(=O)OCC)C1CCS(=O)(=O)C1 (stereo not drawn) | + | -3 | 0 | -0.12 | 2
CCNc1ccc(Br)cc(C(=O)/C=C/c2ccc(Cl)cc2)c1=O | i | -2 | 0 | -2.5 | 16*
CCc1ccc(-c2csc3[n+]2CCN3C(C)=O)cc1 | i | -5 | 0 | -0.29 | 3
Cc1c(NC(=O)CSc2nc(-c3ccco3)cc(C(F)(F)F)n2)c(=O)n(-c2ccccc2)n1C | i | 0 | 0 | -0.44 | 4
Oc1ccc(C2=NNC(=NCc3ccc4c(c3)OCO4)SC2)c(O)c1 | i | 117* | 0 | -0.24 | 11
OCCC1CN(Cc2cc(F)ccc2-n2cccn2)CCN1C1CCCC1 (stereo not drawn) | x | 1 | x | -0.14 | x
Cc1ccc(C)c(N/C(N)=N/c2nc(C)cc(C)n2)c1 | i | 0 | 0 | -0.72 | 1
Cc1cccc(C)c1OCCNC(=O)C(=O)NCc1ccco1 | i | 59* | 0 | -0.21 | 11
Cc1cccc(N2CCN(C(=O)c3ccc(CS(=O)(=O)c4ccccc4C)o3)CC2C)c1 (stereo not drawn) | i | 109* | 0 | -0.43 | 19*
CC1CC(C)CN(Cc2nc(N)nc(Nc3ccc4ccccc4c3)n2)C1 (stereo not drawn) | i | 40 | 0 | 2.6 | 46*
Clc1ccccc1-c1nc2ccccc2c2nc3ccccc3n12 | + | 4 | 0 | 0.0022 | 2
O=C(O)CSCC(=O)N1CCN(S(=O)(=O)c2cc(Cl)cc(Cl)c2)CC1 | x | -2 | x | 0.22 | x
COc1ccc(C(C)=O)cc1COc1nc(C)nc2ccccc12 | i | -2 | 0 | 0.5 | 15*
Cc1cccc(/C=N/NC(=O)c2cc3c(s2)-c2ccccc2CC3)c1 | i | 0 | 0 | 0.47 | 34*
N#C/C(=C/c1ccc(-c2ccccc2)o1)c1nc(-c2cccs2)cs1 | + | -2 | 0 | -5.3 | 4
SMILES | Autophagy mod | bCat nuc transl | Hsp70 activator | Dynein transport | MT stabilizer
CCCc1ccc(NS(=O)(=O)c2c(C)oc(C)c2C(=O)OC)cc1 | x | 0 | x | -0.15 | x
COc1ccc(NC(=O)N(Cc2cc3ccc(OC)cc3[nH]c2=O)CC2CCCO2)cc1 (stereo not drawn) | i | 1 | 0 | -0.37 | 13*
Cc1ccc(C)c(N(CC(=O)N/N=C/c2ccc(-c3ccc([N+](=O)[O-])cc3)o2)S(=O)(=O)c2ccccc2)c1 | + | 2 | 0 | 0.56 | 2
C=CCn1c(SCc2csc(C)n2)nc2sc3c(c2c1=O)CCC(C)C3 (stereo not drawn) | i | 1 | 0 | -0.9 | 26*
COc1ccccc1[C@@H]1C(c2ccc(F)cc2)=NN(c2ccccc2)[C@H]1C(=O)N1CCOC1=O | + | x | 0 | -0.63 | 3
COc1ccc(N2C(=O)CC(NCc3ccc(F)cc3)C2=O)cc1 (stereo not drawn) | + | 0 | 0 | -0.44 | 4
c1ccc(CCNc2nc3ccccc3n3nnnc23)cc1 | + | -1 | 0 | -1 | 3
CCc1ccc2c(c1)cc(CN(C(=S)Nc1ccc(Cl)cc1)C1CC1)c1nnnn12 | + | -1 | 0 | x | 1
COc1ccccc1-c1nnc2n1N=C(c1ccc(O)c(O)c1)CS2 | i | 41 | 0 | -0.62 | 21*
CCOC(=O)/C(=C/C=C1\Sc2cc(OCC)c(OCC)cc2N1CC)C(C)=O | + | x | 0 | 3.5 | 54
N#Cc1sc2nc(-c3cccs3)cc(-c3ccccc3)c2c1N | i | x | 0 | 1.4 | i
CNC(=O)c1cc(NC(=O)CCn2nc(-c3ccccc3)c3ccccc3c2=O)ccc1OC | x | -2 | x | -0.031 | x
CC(=O)Nc1ccc(-c2nnn(CC(=O)Nc3ccc4c(c3)OCO4)n2)cc1Cl | + | -2 | 0 | -0.24 | 5
Cc1cc([N+](=O)[O-])cc2c1NC(=O)C2(O)N1CCOCC1 (stereo not drawn) | i | -1 | 0 | -0.56 | 3
Cc1cc(C)n2nc(-c3ccco3)nc2n1 | i | -2 | 0 | -0.56 | 1
CCOC(=O)C(NC(=O)c1ccccc1Cl)(Nc1sc2c(c1C(N)=O)CCC2)C(F)(F)F (stereo not drawn) | i | -1 | 0 | -1.4 | 3
Cc1ccc(SCCC(=O)Nc2ccc(Br)c(C)c2)cc1 | i | -2 | 0 | 0.85 | 3
Cc1ccc(CN=C(N)Nc2nc(C)cc(C)n2)cc1 | i | 42 | 0 | -0.79 | 12*
CCOC(=O)c1ccc(Nc2nnc(C)c3ccccc23)cc1 | x | -1 | x | 1.8 | x
O=C(C1CCN(Cc2ccccc2)CC1)N1CCN(C/C=C/c2ccccc2)CC1 | + | -1 | 0 | 0.41 | 2
COc1ccc(/C=C2\SC(=N)N(c3nccs3)C2=O)cc1OC | i | 1 | 0 | 0.63 | 5
Cc1nn(Cc2cccc(C(=O)N3CCCC(C)C3)c2)c(C)c1[N+](=O)[O-] (stereo not drawn) | i | 2 | 0 | -0.66 | 3
COc1ccc(C(Nc2ccc(S(=O)(=O)NCC3CCCO3)cc2)C(=O)NC(C)(C)C)cc1OC (stereo not drawn) | i | -1 | 0 | -0.63 | 1
Cc1sc2ncnc(OCC(=O)N3CC(=O)Nc4ccccc43)c2c1C | i | 0 | 0 | 2.4 | 2
Cc1cc(N/N=C/c2ccncc2)c([N+](=O)[O-])cc1[N+](=O)[O-] | x | 0 | x | -1.7 | x
O=C(O)CC1(CC(=O)Nc2ccc3sccc3c2)CCCCC1 | x | -1 | x | -0.078 | x
COC(=O)NC(=S)Nc1ccc(Oc2ccc(Cl)cc2Cl)c(Cl)c1 | i | -3 | 0 | -0.73 | 26*
CN1CCc2c(sc3nc(SCC(=O)N4CCOCC4)nc(N)c23)C1 | + | 1 | 0 | 0.62 | 4
CCc1ccc(-c2nc(C(N)=O)c3[nH]c(=O)n(-c4ccccc4OC)c3n2)cc1 | i | -1 | 0 | -0.46 | 17*
CN(O)/C=C1\C(=O)Nc2ccccc21 | i | -1 | 0 | -0.58 | 2
